Test results: ChEMBL document CHEMBL4017537, “Discovery of a Potent and Specific M. tuberculosis Leucyl-tRNA Synthetase Inhibitor: (S)-3-(Aminomethyl)-4-chloro-7-(2-hydroxyethoxy)benzo[c][1,2]oxaborol-1(3H)-ol (GSK656)” (J Med Chem, 2017)
Values after ≈ are worked out from the molar mass of the structure shown.

Columns and labels:
Leucine--tRNA ligase = molecular target: T1, Leucine--tRNA ligase (Mycobacterium tuberculosis (strain ATCC 25618 / H37Rv), UniProt P9WFV1); assay: Inhibition of Mycobacterium tuberculosis H37Rv N-terminal 6His-tagged LeuRS expressed in Escherichia coli BL21(DE3) assessed as L-[14C]leucine incorporation in to Escherichia coli tRNA after 20 mins by liquid scintillation counting analysis
T1 sequence (P9WFV1 whole entry): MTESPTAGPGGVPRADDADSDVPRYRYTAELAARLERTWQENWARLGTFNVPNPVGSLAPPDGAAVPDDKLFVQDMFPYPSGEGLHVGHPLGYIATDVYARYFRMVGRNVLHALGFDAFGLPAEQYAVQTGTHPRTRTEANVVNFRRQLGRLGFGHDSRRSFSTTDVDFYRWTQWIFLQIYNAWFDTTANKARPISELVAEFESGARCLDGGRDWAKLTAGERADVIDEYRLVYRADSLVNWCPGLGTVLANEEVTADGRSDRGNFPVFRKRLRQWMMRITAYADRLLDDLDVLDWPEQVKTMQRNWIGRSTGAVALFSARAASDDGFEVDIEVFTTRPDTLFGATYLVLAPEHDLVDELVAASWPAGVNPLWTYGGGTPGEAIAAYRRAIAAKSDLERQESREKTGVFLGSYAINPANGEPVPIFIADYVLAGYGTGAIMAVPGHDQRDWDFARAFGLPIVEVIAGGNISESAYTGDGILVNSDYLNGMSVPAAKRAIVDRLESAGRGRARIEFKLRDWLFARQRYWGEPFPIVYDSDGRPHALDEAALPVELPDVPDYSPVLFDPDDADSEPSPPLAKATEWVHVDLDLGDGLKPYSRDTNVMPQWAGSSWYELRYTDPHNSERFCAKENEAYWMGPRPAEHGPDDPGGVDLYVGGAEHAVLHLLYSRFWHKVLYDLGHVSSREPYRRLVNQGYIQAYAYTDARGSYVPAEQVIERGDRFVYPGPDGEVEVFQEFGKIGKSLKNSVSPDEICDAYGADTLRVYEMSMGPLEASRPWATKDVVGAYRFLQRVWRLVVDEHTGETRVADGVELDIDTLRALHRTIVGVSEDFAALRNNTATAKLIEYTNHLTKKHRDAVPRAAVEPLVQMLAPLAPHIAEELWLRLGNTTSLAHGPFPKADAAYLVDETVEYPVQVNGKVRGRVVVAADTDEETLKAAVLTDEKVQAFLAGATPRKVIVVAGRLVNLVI
How it was run: (§1)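 N-terminal His6-tagged LeuRS expressed in E. coli BL21(DE3), codon-optimized. 50 mM HEPES-KOH pH 8.0, 30 mM MgCl2, 30 mM KCl, 13 μM L-[14C]leucine, 15 μM tRNA (E. coli total; brewer's yeast for human cytoplasmic enzyme), 0.02% BSA, 1 mM DTT, 30 °C. Inhibitor preincubated 20 min, started with 4 mM ATP, TCA-quenched after 7 min, filtered, scintillation counted; four-parameter logistic IC50.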

[1] = system: Mycobacterium tuberculosis; assay: Antimicrobial activity against Mycobacterium tuberculosis H37Rv; type: functional
cytoplasmic LeuRS = assay: Selectivity index, ratio of EC50 for inhibition of cytoplasmic LeuRS in HepG2 cells assessed as reduction in protein synthesis to MIC for Mycobacterium tuberculosis H37Rv; type: toxicity, cell-based; details: human, read-out: Selectivity Index
How it was run: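 Ratio of HepG2 protein-synthesis EC50 to MIC against M. tuberculosis H37Rv.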

[2] = molecular target: T2, Leucine--tRNA ligase, mitochondrial (Homo sapiens, UniProt Q15031); assay: Inhibition of human N-terminal 6His-tagged mitochondrial LeuRS expressed in Escherichia coli BL21(DE3) assessed as L-[14C]leucine incorporation in to Escherichia coli tRNA after 20 mins by liquid scintillation counting analysis; how it was run: as §1
T2 sequence (Q15031 whole entry): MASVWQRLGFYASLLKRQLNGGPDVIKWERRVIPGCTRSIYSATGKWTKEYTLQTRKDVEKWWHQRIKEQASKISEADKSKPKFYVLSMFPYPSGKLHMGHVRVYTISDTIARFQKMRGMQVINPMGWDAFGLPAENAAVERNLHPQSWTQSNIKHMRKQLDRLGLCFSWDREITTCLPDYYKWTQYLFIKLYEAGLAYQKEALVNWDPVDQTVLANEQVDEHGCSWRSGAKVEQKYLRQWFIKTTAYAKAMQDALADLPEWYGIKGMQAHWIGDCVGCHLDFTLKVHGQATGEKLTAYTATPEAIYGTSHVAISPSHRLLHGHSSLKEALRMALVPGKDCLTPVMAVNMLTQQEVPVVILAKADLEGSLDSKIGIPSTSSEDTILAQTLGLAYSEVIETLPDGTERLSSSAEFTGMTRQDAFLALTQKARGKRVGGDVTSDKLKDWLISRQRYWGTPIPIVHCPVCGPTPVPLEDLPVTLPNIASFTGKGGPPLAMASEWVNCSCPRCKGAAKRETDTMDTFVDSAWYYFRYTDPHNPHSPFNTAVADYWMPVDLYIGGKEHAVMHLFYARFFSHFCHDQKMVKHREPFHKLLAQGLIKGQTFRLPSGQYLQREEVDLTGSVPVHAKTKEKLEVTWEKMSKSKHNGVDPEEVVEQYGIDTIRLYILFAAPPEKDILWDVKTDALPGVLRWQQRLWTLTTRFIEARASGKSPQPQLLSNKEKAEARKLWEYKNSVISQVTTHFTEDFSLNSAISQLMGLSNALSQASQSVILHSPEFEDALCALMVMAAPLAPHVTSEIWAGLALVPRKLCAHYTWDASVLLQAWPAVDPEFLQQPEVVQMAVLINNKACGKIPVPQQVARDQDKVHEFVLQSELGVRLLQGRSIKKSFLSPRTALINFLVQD

[3] = molecular target: Leucine--tRNA ligase, cytoplasmic (Homo sapiens, UniProt Q9P2J5); assay: Inhibition of cytoplasmic LeuRS in human HepG2 cells assessed as reduction in protein synthesis preincubated for 48 hrs followed by L-[14C]leucine addition measured after 3 hrs by liquid scintillation counting analysis; type: cell-based
Chain of Leucine--tRNA ligase, cytoplasmic (Q9P2J5 whole entry): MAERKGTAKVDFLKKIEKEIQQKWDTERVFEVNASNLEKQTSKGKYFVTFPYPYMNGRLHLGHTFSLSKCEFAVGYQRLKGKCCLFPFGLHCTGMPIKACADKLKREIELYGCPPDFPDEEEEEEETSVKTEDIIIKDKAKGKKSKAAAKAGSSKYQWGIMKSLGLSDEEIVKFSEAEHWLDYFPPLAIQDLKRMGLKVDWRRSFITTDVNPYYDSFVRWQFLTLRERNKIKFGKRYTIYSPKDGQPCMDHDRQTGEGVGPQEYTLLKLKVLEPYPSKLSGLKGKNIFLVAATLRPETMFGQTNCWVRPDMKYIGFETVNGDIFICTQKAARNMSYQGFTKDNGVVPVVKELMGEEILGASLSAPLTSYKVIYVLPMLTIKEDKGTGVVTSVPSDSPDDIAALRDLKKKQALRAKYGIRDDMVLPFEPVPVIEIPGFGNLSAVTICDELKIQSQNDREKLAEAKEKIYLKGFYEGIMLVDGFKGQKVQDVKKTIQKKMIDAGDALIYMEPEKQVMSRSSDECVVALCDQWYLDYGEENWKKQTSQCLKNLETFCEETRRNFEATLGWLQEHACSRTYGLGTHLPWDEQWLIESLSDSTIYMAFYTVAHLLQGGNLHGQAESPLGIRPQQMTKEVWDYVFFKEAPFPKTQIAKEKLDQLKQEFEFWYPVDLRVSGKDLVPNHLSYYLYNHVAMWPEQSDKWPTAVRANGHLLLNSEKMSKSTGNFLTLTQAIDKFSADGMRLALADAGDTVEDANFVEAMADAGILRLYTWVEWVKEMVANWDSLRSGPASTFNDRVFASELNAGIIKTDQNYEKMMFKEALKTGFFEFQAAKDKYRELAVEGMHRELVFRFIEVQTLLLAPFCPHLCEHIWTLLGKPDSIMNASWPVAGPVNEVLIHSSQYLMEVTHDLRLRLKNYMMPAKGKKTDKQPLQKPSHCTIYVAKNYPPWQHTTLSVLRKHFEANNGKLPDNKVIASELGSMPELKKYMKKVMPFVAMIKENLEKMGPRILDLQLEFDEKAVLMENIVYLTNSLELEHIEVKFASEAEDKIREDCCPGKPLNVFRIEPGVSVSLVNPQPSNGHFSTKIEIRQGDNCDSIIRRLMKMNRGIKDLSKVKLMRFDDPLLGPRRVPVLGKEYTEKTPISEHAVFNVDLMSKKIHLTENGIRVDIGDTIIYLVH
How it was run: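 HepG2 cells in DMEM/10% FCS, 3000 cells/well, exposed to compound dilutions (0.5% DMSO final) for 48 h at 37 °C. Medium then replaced with fresh medium containing 0.5 μCi L-[14C]leucine and the same compound levels for 3 h. Cells trypsinised, precipitated in ice-cold 20% TCA, filtered, washed, scintillation counted; curve-fit EC50; mean of at least duplicates.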

HepG2 = assay: Cytotoxicity against human HepG2 cells assessed as reduction in cell viability after 48 hrs by CellTiter-Glo assay; type: cell-based; details: HepG2, 48 h
How it was run: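 HepG2 cells seeded at 10 000/well in EMEM with 5% FCS and 2 mM glutamine. After 24 h, ten 1:2 serial compound dilutions (0.5% DMSO final) added in duplicate for 48 h. Read-out by CellTiter-Glo luminescence per table footnote; the method text also describes resazurin fluorescence (ex 515/em 590 nm). Sigmoidal variable-slope fit.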

[4] = system: Mycobacterium tuberculosis; assay: Antimicrobial activity against Mycobacterium tuberculosis H37Rv infected in C57BL/6J mouse assessed as 2 log reduction in bacterial load in lungs administered qd for 8 consecutive days starting on day 1 post infection measured 24 hrs post last dose; type: functional

Structure (SMILES): CCOc1ccc(Br)c2c1B(O)O[C@@H]2CN
- IC50 (Leucine--tRNA ligase): 0.075 µM
- MIC [1]: 0.1 µM (≈ 0.0286 µg/mL)
- selectivity ratio (cytoplasmic LeuRS): 305
- IC50 [2]: > 300 µM
- EC50 [3]: 30.5 µM
- EC50 (HepG2): 47.1 µM
- ED99 [4]: < 1 mg/kg

Structure (SMILES): Cl.NC[C@H]1OB(O)c2c(OCCO)ccc(Cl)c21
- IC50 (Leucine--tRNA ligase): 0.2 µM
- MIC [1]: 0.08 µM
- selectivity ratio (cytoplasmic LeuRS): 1710
- IC50 [2]: > 300 µM
- EC50 [3]: 137 µM
- EC50 (HepG2): 381 µM
- ED99 [4]: 0.4 mg/kg
